{
  "source": "ChEMBL document CHEMBL2331551",
  "about": "“TOPS-MODE model of multiplexing neuroprotective effects of drugs and experimental-theoretic study of new 1,3-rasagiline derivatives potentially useful in neurodegenerative diseases” (2013)",
  "format_in_all_cases": "functional, Neuron",
  "key": {"[1]": {"assay": "Neuroprotection in Sprague-Dawley rat embryonic motor cortex neurons assessed as protection against 100 uM glutamate-induced excitotoxicity at 5 uM by MTT method", "method_in_brief": "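Primary cultures of motor cortex neurons from 19-day Sprague-Dawley rat embryos, challenged with glutamate as neurotoxic agent alongside the compound. Cell viability read by MTT reduction, taken as mitochondrial integrity and functional activity, reflecting the number of viable cells. Neuroprotection (NP) reported in %, as mean ± SEM from at least three independent experiments.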"}, "[2]": {"assay": "Neuroprotection in Sprague-Dawley rat embryonic motor cortex neurons at 5 uM by MTT method", "method_in_brief": "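Cultured neurons from embryonic day-19 Sprague-Dawley rat motor cortex, with compound alone and no neurotoxic agent added. Viability measured by MTT reduction, read as mitochondrial functional activity and number of cells present in culture. Neuroprotection expressed as % (NP), mean ± SEM of at least three independent experiments.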"}, "[3]": {"assay": "Neuroprotection in Sprague-Dawley rat embryonic motor cortex neurons assessed as protection against 100 uM H2O2-induced neuronal death at 5 uM by MTT method", "method_in_brief": "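Primary neurons cultured from embryonic day-19 Sprague-Dawley rat motor cortex. Cells were exposed to compound in the presence of H2O2 as the neurotoxic insult. Viability was read as MTT reduction, which reflects mitochondrial integrity and function and indicates the number of viable cells. Protection is given as mean ± SEM of at least three independent experiments.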"}},
  "data": [
    {"smiles": "C#CCN[C@@H]1C[C@@H](O)c2ccccc21", "values": [
      {"measurement": "Activity", "setting": "[1]", "result": 15.2, "unit": "%"},
      {"measurement": "Activity", "setting": "[2]", "result": 23.4, "unit": "%"},
      {"measurement": "Activity", "setting": "[3]", "result": 14.5, "unit": "%"}
    ]},
    {"smiles": "C#CCN[C@@H]1C[C@H](O)c2ccccc21", "values": [
      {"measurement": "Activity", "setting": "[1]", "result": 0, "unit": "%"},
      {"measurement": "Activity", "setting": "[2]", "result": 0, "unit": "%"},
      {"measurement": "Activity", "setting": "[3]", "result": 46.2, "unit": "%"}
    ]},
    {"smiles": "C#CCN(CC#C)[C@@H]1C[C@H](O)c2ccccc21", "values": [
      {"measurement": "Activity", "setting": "[1]", "result": 0, "unit": "%"},
      {"measurement": "Activity", "setting": "[2]", "result": -5, "unit": "%"},
      {"measurement": "Activity", "setting": "[3]", "result": 17.8, "unit": "%"}
    ]},
    {"smiles": "C#CCN(CC#C)[C@@H]1C[C@@H](O)c2ccccc21", "values": [
      {"measurement": "Activity", "setting": "[1]", "result": -0.5, "unit": "%"},
      {"measurement": "Activity", "setting": "[2]", "result": -1, "unit": "%"},
      {"measurement": "Activity", "setting": "[3]", "result": 19.6, "unit": "%"}
    ]},
    {"smiles": "C#CCN(CC#C)[C@@H]1C[C@H](OC(C)=O)c2ccccc21", "values": [
      {"measurement": "Activity", "setting": "[1]", "result": -1.5, "unit": "%"},
      {"measurement": "Activity", "setting": "[2]", "result": 0, "unit": "%"},
      {"measurement": "Activity", "setting": "[3]", "result": 18.2, "unit": "%"}
    ]},
    {"smiles": "C#CCN(CC#C)[C@@H]1C[C@@H](OC(C)=O)c2ccccc21", "values": [
      {"measurement": "Activity", "setting": "[1]", "result": -0.5, "unit": "%"},
      {"measurement": "Activity", "setting": "[2]", "result": 0, "unit": "%"},
      {"measurement": "Activity", "setting": "[3]", "result": 12.3, "unit": "%"}
    ]},
    {"smiles": "C#CCN(CC#C)[C@@H]1C[C@H](OC(=O)c2ccccc2)c2ccccc21", "values": [
      {"measurement": "Activity", "setting": "[1]", "result": 1.6, "unit": "%"},
      {"measurement": "Activity", "setting": "[2]", "result": -5.1, "unit": "%"},
      {"measurement": "Activity", "setting": "[3]", "result": 16.4, "unit": "%"}
    ]},
    {"smiles": "C#CCN(CC#C)[C@@H]1C[C@@H](OC(=O)c2ccccc2)c2ccccc21", "values": [
      {"measurement": "Activity", "setting": "[1]", "result": -1.3, "unit": "%"},
      {"measurement": "Activity", "setting": "[2]", "result": 6.9, "unit": "%"},
      {"measurement": "Activity", "setting": "[3]", "result": -5.8, "unit": "%"}
    ]}
  ]
}
